Measurements as given in ChEMBL document CHEMBL3351898, “4-Aminoquinoline-pyrimidine hybrids: synthesis, antimalarial activity, heme binding and docking studies” (Eur J Med Chem, 2015).
Active and inactive are the calls of the source. The rule behind the calls is not given here.

Experiments:
Plasmodium falciparum [1] = assay: Antimalarial activity against chloroquine-sensitive Plasmodium falciparum D6 assessed as inhibition of parasite growth after 72 hrs by parasite LDH release assay; type: functional, organism-based; conditions: D6, 72 h
Method in brief: (§1)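 Asexual P. falciparum cultures at 2% parasitemia and 2% hematocrit in RPMI 1640 with 10% human serum and amikacin were added to serially diluted compound. Plates were incubated 72 h at 37 °C under 90% N2/5% O2/5% CO2. Growth was read by pLDH: Malstat reagent 30 min at room temperature, then NBT/PES 1 h in the dark. IC50 taken from dose-response curves; chloroquine and pyrimethamine controls.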

Plasmodium falciparum [2] = assay: Antimalarial activity against chloroquine-resistant Plasmodium falciparum W2 assessed as inhibition of parasite growth after 72 hrs by parasite LDH release assay; type: functional, organism-based; conditions: W2, 72 h; method in brief: as §1
[3] = Selectivity index, ratio of IC50 for African green monkey Vero cells to IC50 for chloroquine-sensitive Plasmodium falciparum D6; type: toxicity, cell-based; conditions: read-out: Ratio IC50
Method in brief: (§2)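 Vero cells seeded at 25,000 cells/well and grown 24 h, then exposed to a range of compound concentrations for 48 h. Viability measured by Neutral Red uptake; IC50 from dose-response curves. SI calculated as Vero IC50 divided by antiplasmodial IC50 for the named strain.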

Vero [4] = assay: Cytotoxicity against African green monkey Vero cells after 72 hrs by neutral red assay; type: cell-based, Chlorocebus sabaeus; conditions: in the assay text read “after 48 hrs” for “after 72 hrs”
Method in brief: (§3)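 Vero cells (monkey kidney […]) were seeded at 25,000 cells/well and incubated 24 h, then exposed to a range of compound concentrations for 48 h. Viable cells were counted by Neutral Red assay, and IC50 was obtained from dose-response curves.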

[5] = Resistance index, ratio of IC50 for chloroquine-resistant Plasmodium falciparum W2 to IC50 for chloroquine-sensitive Plasmodium falciparum D6; type: functional
[6] = Selectivity index, ratio of IC50 for African green monkey Vero cells to IC50 for chloroquine-resistant Plasmodium falciparum W2; type: toxicity, cell-based; conditions: read-out: Ratio IC50; method in brief: as §2
Heme [7] = assay: Binding affinity to monomeric heme (unknown origin) assessed as binding constant at pH 7.4
Method in brief: (§4)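 Hematin in 40% DMSO (monomeric heme, Soret band 402 nm) was titrated with compound in 0.02 M HEPES pH 7.4 or 0.02 M MES pH 5.6. Association constants (log K) were calculated from the titration data, and stoichiometry was taken from a Job's plot of absorbance at 402 nm against compound mole fraction.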

Heme [8] = assay: Binding affinity to heme (unknown origin) assessed as reduction in Fe(3+) intensity at pH 7.4
mu-oxodimeric heme = assay: Binding affinity to mu-oxo-heme (unknown origin) assessed as binding constant at pH 5.8
Method in brief: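 μ-Oxo-dimeric heme in 20 mM phosphate buffer pH 5.8 was titrated with compound, following the decrease in absorbance at 362 nm. The log K was derived from the titration, and stoichiometry came from a Job's plot.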

Heme [9] = assay: Binding affinity to monomeric heme (unknown origin) assessed as binding constant at pH 5.6; method in brief: as §4
Heme [10] = assay: Binding affinity to heme (unknown origin) assessed as reduction in Fe(3+) intensity at pH 5.6
Heme [11] = assay: Binding affinity to heme (unknown origin) assessed as reduction in Fe(3+) intensity
Vero [12] = assay: Cytotoxicity against African green monkey Vero cells up to 20 uM after 72 hrs by neutral red assay; type: cell-based; conditions: chlorocebus sabaeus, 48 h, in the assay text read “48 hrs” for “72 hrs”; method in brief: as §3
Plasmodium berghei [13] = assay: Antimalarial activity against Plasmodium berghei infected in mouse assessed as reduction in parasitemia at 100 mg/kg/day, po dosed on days 0, 1 and 2 post infection measured on day 7; type: functional; conditions: 168 h
Method in brief: (§5)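 P. berghei-infected mice were given the compound orally at 11.1, 33.3 or 100 mg/kg × 3 days. Vehicle and chloroquine groups were included. Parasitemia was read on days 5 and 7, and % suppression was calculated with mean parasitemia in the vehicle control taken as 100%. Mean survival time was also recorded.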

Plasmodium berghei [14] = assay: Antimalarial activity against Plasmodium berghei infected in mouse assessed as reduction in parasitemia at 100 mg/kg/day, po dosed on days 0, 1 and 2 post infection measured on day 5; type: functional; conditions: 120 h; method in brief: as §5
Plasmodium berghei [15] = assay: Antimalarial activity against Plasmodium berghei infected in mouse assessed as mean survival time at 100 mg/kg/day, po dosed on days 0, 1 and 2 post infection; type: functional
Method in brief: (§6)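 P. berghei-infected mice dosed orally with test agent at 11.1, 33.3 or 100 mg/kg, once daily for 3 days; vehicle and chloroquine controls. Mean survival time recorded; parasitemia on days 5 and 7 expressed as % suppression, taking mean vehicle-control parasitemia as 100%.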

Plasmodium berghei [16] = assay: Antimalarial activity against Plasmodium berghei infected in mouse assessed as reduction in parasitemia at 33.3 mg/kg/day, po dosed on days 0, 1 and 2 post infection measured on day 5; type: functional; conditions: 120 h; method in brief: as §5
Plasmodium berghei [17] = assay: Antimalarial activity against Plasmodium berghei infected in mouse assessed as mean survival time at 11.1 mg/kg/day, po dosed on days 0, 1 and 2 post infection; type: functional; method in brief: as §6
Plasmodium berghei [18] = assay: Antimalarial activity against Plasmodium berghei infected in mouse assessed as reduction in parasitemia at 33.3 mg/kg/day, po dosed on days 0, 1 and 2 post infection measured on day 7; type: functional; conditions: 168 h; method in brief: as §5
Plasmodium berghei [19] = assay: Antimalarial activity against Plasmodium berghei infected in mouse assessed as reduction in parasitemia at 11.1 mg/kg/day, po dosed on days 0, 1 and 2 post infection measured on day 5; type: functional; conditions: 120 h; method in brief: as §5
Plasmodium berghei [20] = assay: Antimalarial activity against Plasmodium berghei infected in mouse assessed as mean survival time at 33.3 mg/kg/day, po dosed on days 0, 1 and 2 post infection; type: functional; method in brief: as §6
Plasmodium falciparum [21] = assay: Antimalarial activity against chloroquine-resistant Plasmodium falciparum W2 assessed as inhibition of parasite growth up to 19 uM after 72 hrs by parasite LDH release assay; type: functional, organism-based; method in brief: as §1
[22] = Chlorocebus sabaeus, Vero, 48 h, read-out: IC50

Row | SMILES | IC50 (Plasmodium falciparum [1]) | IC50 (Plasmodium falciparum [2]) | selectivity ratio [3] | IC50 (Vero [4]; [22]) | Ratio IC50 [5] | selectivity ratio [6] | Activity (Vero [12]) | IC50 (Vero [4]; vero) | further results
1 | COc1ccc(Nc2ccnc(NCCCCNc3ccnc4cc(Cl)ccc34)n2)cc1 | 50 nM | 67 nM | 223 | 11100 nM | 1.34 | 166 |  |  | 
2 | Clc1ccc(Nc2ccnc(NCCNc3ccnc4cc(Cl)ccc34)n2)cc1 | 47 nM | 46 nM | 335 | 15800 nM | 0.978 | 342 |  |  | log K (Heme [7]): 5.04; Activity (Heme [8]): Active; log K (mu-oxodimeric heme): 5.12; log K (Heme [9]): 5.51; Activity (Heme [10]): Active; Activity (Heme [11]): Active
3 | Clc1ccc(Nc2ccnc(NCCCCNc3ccnc4cc(Cl)ccc34)n2)cc1 | 44 nM | 52 nM | 251 | 11000 nM | 1.18 | 212 |  |  | 
4 | Cc1ccc(Nc2ccnc(NCCCCNc3ccnc4cc(Cl)ccc34)n2)cc1 | 138 nM | 518 nM | 140 | 19300 nM | 3.75 | 37.2 |  |  | 
5 | CCN(CC)CCCC(C)Nc1ccnc2cc(Cl)ccc12 (configuration not stated) [CHLOROQUINE] |  |  |  |  |  |  | Non-toxic | Not Active | inhibition in vivo at 100 mg/kg/day (Plasmodium berghei [13]): 100%; inhibition in vivo at 100 mg/kg/day (Plasmodium berghei [14]): 100%; MST (Plasmodium berghei [15]): 26.2 days
6 | Clc1ccc2c(NCCCCNc3nccc(Nc4ccc(Br)cc4)n3)ccnc2c1 | 47 nM | 63 nM | 214 | 10000 nM | 1.34 | 159 |  |  | 
7 | Clc1ccc2c(NCCNc3nccc(Nc4ccccc4)n3)ccnc2c1 | 1510 nM | 1530 nM | > 13.2 |  | 1.05 | > 13.1 | Non-toxic | Not Active | 
8 | COc1cc(Nc2ccnc(NCCCNc3ccnc4cc(Cl)ccc34)n2)cc(OC)c1 | 38 nM | 107 nM | 340 | 12900 nM | 2.81 | 121 |  |  | 
9 | COc1ccc(Nc2ccnc(NCCCNc3ccnc4cc(Cl)ccc34)n2)cc1 | 40 nM | 81 nM | 333 | 13300 nM | 2.02 | 165 |  |  | 
10 | Clc1ccc(Nc2ccnc(NCCCNc3ccnc4cc(Cl)ccc34)n2)cc1 | 47 nM | 445 nM | 286 | 13400 nM | 9.46 | 30.2 |  |  | 
11 | Clc1ccc2c(NCCCNc3nccc(Nc4ccc(Br)cc4)n3)ccnc2c1 | 49 nM | 47 nM | 228 | 11200 nM | 0.95 | 237 |  |  | 
12 | COc1ccc(Nc2ccnc(NCCNc3ccnc4cc(Cl)ccc34)n2)cc1 | 40 nM | 241 nM | > 500 |  | 6.03 | > 83 | Non-toxic | Not Active | 
13 | Clc1ccc2c(NCCCNc3nccc(Nc4ccccc4)n3)ccnc2c1 | 19 nM | 144 nM | 676 | 12800 nM | 7.57 | 89.2 |  |  | 
14 | Cc1ccc(Nc2ccnc(NCCNc3ccnc4cc(Cl)ccc34)n2)cc1 | 101 nM | 143 nM | 135 | 13600 nM | 1.41 | 95.1 |  |  | 
15 | Fc1ccc(Nc2ccnc(NCCNc3ccnc4cc(Cl)ccc34)n2)cc1 | 6020 nM | 9990 nM | > 3.32 |  | 1.65 | > 2 | Non-toxic | Not Active | 
16 | COc1cc(Nc2ccnc(NCCNc3ccnc4cc(Cl)ccc34)n2)cc(OC)c1 | 33 nM | 58 nM | > 606 |  | 1.75 | > 345 | Non-toxic | Not Active | inhibition in vivo at 33.3 mg/kg/day (Plasmodium berghei [16]): 15.1%; MST (Plasmodium berghei [17]): 5 days; inhibition in vivo at 33.3 mg/kg/day (Plasmodium berghei [18]): 6.2%; inhibition in vivo at 11.1 mg/kg/day (Plasmodium berghei [19]): 1.77%; inhibition in vivo at 100 mg/kg/day (Plasmodium berghei [13]): 10.4%; MST (Plasmodium berghei [20]): 8.6 days; inhibition in vivo at 100 mg/kg/day (Plasmodium berghei [14]): 42.1%; MST (Plasmodium berghei [15]): 9 days
17 | COc1cc(Nc2ccnc(NCCCCNc3ccnc4cc(Cl)ccc34)n2)cc(OC)c1 | 44 nM | 120 nM | 285 | 12500 nM | 2.72 | 104 |  |  | 
18 | CCc1nc(N)nc(N)c1-c1ccc(Cl)cc1 |  |  |  |  |  |  |  |  | growth inhibition (GI) (Plasmodium falciparum [21]): inactive
19 | Fc1ccc(Nc2ccnc(NCCCCNc3ccnc4cc(Cl)ccc34)n2)cc1 | 3200 nM | 5830 nM | > 6.25 |  | 1.82 | > 3.43 | Non-toxic | Not Active | 
20 | Cc1ccc(Nc2ccnc(NCCCNc3ccnc4cc(Cl)ccc34)n2)cc1 | 153 nM | 346 nM | 121 | 18500 nM | 2.26 | 53.4 |  |  | 
21 | Clc1ccc2c(NCCNc3nccc(Nc4ccc(Br)cc4)n3)ccnc2c1 | 37 nM | 136 nM | > 541 |  | 3.67 | > 147 | Non-toxic | Not Active | 
22 | Fc1ccc(Nc2ccnc(NCCCNc3ccnc4cc(Cl)ccc34)n2)cc1 | 28 nM | 94 nM | 490 | 13700 nM | 3.35 | 146 |  |  | 
23 | Clc1ccc2c(NCCCCNc3nccc(Nc4ccccc4)n3)ccnc2c1 | 44 nM | 403 nM | 326 | 14300 nM | 9.15 | 35.5 |  |  | 
